What is called inhibition in vivo is the percentage by which the read-out fell short of the control. Read a low inhibition in vivo as little suppression. A word on the IC50: it is the concentration at which inhibition is half-maximal.

Holding throughout (type): functional
Experiment [1] has as its system Rattus norvegicus. Description: Percent inhibition of paw volume increase in carrageenan-induced rat after a dose of 120 mg/kg was administered and observed after 6 hours of incubation.
The species entered for experiment [2] is Homo sapiens. Put plainly: Compound was evaluated for nitric oxide release (stimulate nitric oxide synthase) in human plasma.
Experiment [3] is filed under the species Homo sapiens. Put plainly: Percent ibuprofen detected after 6 hr incubation in human plasma. In a few lines: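 Compound (0.0438 µmol) in 5 µL acetonitrile added to 495 µL human plasma at 37 °C and incubated 6 h. Diluted with acetonitrile containing 0.1% TFA and centrifuged (9600g, 15 min). […] Expressed as %, mean ± SEM.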
In experiment [4] the test system is Rattus norvegicus. Put plainly: Percent inhibition of paw volume increase in carrageenan-induced rat after a dose of 120 mg/kg was administered and observed after 4 hours of incubation.
For experiment [5], the system named is Rattus norvegicus. Description: Alcerogenic property after intragastric administration to conscious rats for 6 hrs. In outline: (§1)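 Male Wistar rats (180-200 g), fasted 24 h with water allowed, groups of n = 6. […] Killed 6 h after dosing. Stomachs opened along the lesser curvature and examined under a stereomicroscope. Each haemorrhagic lesion was scored by greatest length (<1 mm = 1; 1-2 mm = 2; >2 mm = length in mm). Summed as lesion index, mean ± SEM.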

For experiment [6], the species on record is Homo sapiens. Put plainly: Percent ibuprofen detected after 2 hr incubation in acidic medium (pH=1) […]. In a few lines:
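Compound (0.25 mM) in acetonitrile added to HCl solution at pH 1, 37 °C, incubated 2 h.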

Experiment [7] is described as follows: Antiaggregatory effect against arachidonic acid induced platelet aggregation from the human platelet rich plasma(PRP) in the presence of oxyhemoglobin (HbO2). In a few lines: (§2)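 Human citrated blood spun at 200g for 20 min to give PRP. Compound or DMSO (maximum 0.5%) added 10 min before arachidonic acid (0.5-1 mM, chosen to give 85-95% of maximal aggregation). Oxyhaemoglobin 40 µM final added 12 min before the activator. Light transmission read for 5 min at 37 °C with stirring. […] Mean ± SEM, n = 5.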

In experiment [8] the test system is Rattus norvegicus. Description: Ulcerogenic property after intragastric administration to conscious rats for 6 hrs. In a few lines: as §1
Experiment [9] relates to Rattus norvegicus. Description: Percent inhibition of paw volume increase in carrageenan-induced rat after a dose of 40 mg/kg was administered and observed after 6 hours of incubation.
Experiment [10] concerns Rattus norvegicus. Put plainly: Percent inhibition of paw volume increase in carrageenan-induced rat after a dose of 40 mg/kg was administered and observed after 4 hours of incubation.
Experiment [11] concerns Rattus norvegicus. Put plainly: Ulcerogenic property after intragastric administration to conscious rats after 6 hours of incubation. In a few lines: as §1
Experiment [12] is described as follows: Antiaggregatory effect against arachidonic acid induced platelet aggregation from the human platelet rich plasma(PRP) in the presence of oxyheamoglobin(HbO2, 40 uM). In a few lines:
as §2

Regarding `CC(C)Cc1ccc(C(C)C(=O)OCCCO[N+](=O)[O-])cc1` (stereo not given), the inhibition in vivo at 120 mg/kg was determined as 40% in experiment [1] and 41.8% in experiment [4]. Besides, the “NO2- (mol/mol)” value in [2] came out at 3.2%. Also, the Ibuprofen stood at 27.1% in [3] and 22.3% in experiment [6]. For the same compound, the Lesion index in experiment [5] came out at 0.7 mm. Besides, the IC50 in [7] is 57.5 µM.
With `CCCOC(=O)C(C)c1ccc(CC(C)C)cc1` (stereo not given), the figures for the Ibuprofen in [3] and in experiment [6] were 22.9% and 11.7%, respectively. This compound also displayed a Lesion index in [8] of 3.8 mm. Moreover, the inhibition in vivo at 40 mg/kg is 49.6% in experiment [9] and 37.6% in experiment [10].
For `CC(C)Cc1ccc(C(C)C(=O)OCCCOc2no[n+]([O-])c2S(=O)(=O)c2ccccc2)cc1` (stereo not given), the Lesion index in experiment [11] is 0 mm. Further, the “NO2- (mol/mol)” value in [2] worked out at 34.7%. Further, the Ibuprofen amounted to 46.8% in [3] and 12.9% in [6]. Moreover, the results for the inhibition in vivo at 40 mg/kg in [9] and in [10] were 41.5% and 37.4%, respectively. The IC50 in [12] was 2.69 µM.
As to `CC(C)Cc1ccc(C(C)C(=O)OCCCOc2nonc2Sc2ccccc2)cc1` (stereo not given), the figures for the inhibition in vivo at 120 mg/kg in [1] and in experiment [4] were 54.4% and 48.3%, respectively. In addition, the Ibuprofen in experiment [3] stood at 8.9%; in [6], 6.1%. The compound also yielded a Lesion index in experiment [8] of 1.3 mm.
With `CC(C)Cc1ccc(C(C)C(=O)OCCCOc2no[n+]([O-])c2Sc2ccccc2)cc1` (stereo not given), the inhibition in vivo at 120 mg/kg in [1] was 36.2%; in experiment [4] it was 40.7%. The “NO2- (mol/mol)” value in experiment [2] is 9.5%. Further, the Ibuprofen turned out to be 35.6% in experiment [3] and 6.5% in experiment [6]. This compound also displayed a Lesion index in experiment [8] of 0 mm.
For `CC(C)Cc1ccc(C(C)C(=O)OCCCOc2nonc2S(=O)(=O)c2ccccc2)cc1` (stereo not given), the Ibuprofen in experiment [3] is reported as 26%; in [6], 13%. The same compound came in with a Lesion index in experiment [8] of 5.7 mm. The inhibition in vivo at 40 mg/kg in experiment [9] is 63.3%; in [10], 52.8%.

The values above are taken from ChEMBL document CHEMBL1134631 (J Med Chem, 2001).
